The values below come from ChEMBL document CHEMBL1132111, “Design and synthesis of novel alpha(1)(a) adrenoceptor-selective antagonists. 4. Structure-activity relationship in the dihydropyrimidine series” (J Med Chem, 1999).

pKi: −log10 of the molar value. Values joined by “and” are separate entries in the source; they are usually repeats but may differ in a detail not shown here. Equal entries are not always repeated.

Series [1] concerns the target T1, Alpha-1B adrenergic receptor (Homo sapiens, UniProt P35368).
T1 sequence (P35368 whole entry): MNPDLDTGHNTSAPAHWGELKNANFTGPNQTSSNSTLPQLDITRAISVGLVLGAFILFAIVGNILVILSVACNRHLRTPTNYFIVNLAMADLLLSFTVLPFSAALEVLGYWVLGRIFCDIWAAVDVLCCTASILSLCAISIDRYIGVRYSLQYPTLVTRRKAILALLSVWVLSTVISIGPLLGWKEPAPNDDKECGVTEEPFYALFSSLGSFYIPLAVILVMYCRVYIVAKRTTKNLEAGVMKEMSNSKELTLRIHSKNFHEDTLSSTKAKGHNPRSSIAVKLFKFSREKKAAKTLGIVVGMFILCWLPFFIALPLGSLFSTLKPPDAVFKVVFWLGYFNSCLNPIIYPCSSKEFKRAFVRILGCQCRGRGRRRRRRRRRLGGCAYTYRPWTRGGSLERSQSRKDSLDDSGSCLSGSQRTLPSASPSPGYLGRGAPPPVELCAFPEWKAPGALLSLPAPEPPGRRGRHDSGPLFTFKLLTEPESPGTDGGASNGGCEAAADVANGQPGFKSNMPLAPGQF
Nature of the series: Binding affinity against Alpha-1B adrenergic receptor (recombinant human receptor) using [3H]prazosin.

The target of series [2] is T2, Alpha-1D adrenergic receptor (Homo sapiens, UniProt P25100).
T2 sequence (P25100 whole entry): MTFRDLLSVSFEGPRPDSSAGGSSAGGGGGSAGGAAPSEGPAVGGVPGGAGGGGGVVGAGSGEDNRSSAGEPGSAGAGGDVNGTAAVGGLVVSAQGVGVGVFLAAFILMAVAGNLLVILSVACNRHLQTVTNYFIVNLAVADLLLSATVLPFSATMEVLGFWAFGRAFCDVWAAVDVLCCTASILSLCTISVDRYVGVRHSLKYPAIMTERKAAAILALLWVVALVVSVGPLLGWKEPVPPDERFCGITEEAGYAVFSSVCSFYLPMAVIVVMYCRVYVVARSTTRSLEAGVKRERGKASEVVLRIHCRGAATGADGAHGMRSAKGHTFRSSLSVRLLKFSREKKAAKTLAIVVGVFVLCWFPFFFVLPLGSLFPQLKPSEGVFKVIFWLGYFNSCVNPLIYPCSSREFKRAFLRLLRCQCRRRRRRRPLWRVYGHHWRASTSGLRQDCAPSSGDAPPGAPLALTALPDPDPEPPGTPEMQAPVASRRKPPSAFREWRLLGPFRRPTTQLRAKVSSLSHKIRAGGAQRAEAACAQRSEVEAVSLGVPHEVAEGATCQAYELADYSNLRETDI
In words: Binding affinity against Alpha-1D adrenergic receptor (recombinant human receptor) using [3H]-prazosin.

For series [3], the target named is T3, Alpha-1A adrenergic receptor (Homo sapiens, UniProt P35348).
T3 sequence (P35348 whole entry): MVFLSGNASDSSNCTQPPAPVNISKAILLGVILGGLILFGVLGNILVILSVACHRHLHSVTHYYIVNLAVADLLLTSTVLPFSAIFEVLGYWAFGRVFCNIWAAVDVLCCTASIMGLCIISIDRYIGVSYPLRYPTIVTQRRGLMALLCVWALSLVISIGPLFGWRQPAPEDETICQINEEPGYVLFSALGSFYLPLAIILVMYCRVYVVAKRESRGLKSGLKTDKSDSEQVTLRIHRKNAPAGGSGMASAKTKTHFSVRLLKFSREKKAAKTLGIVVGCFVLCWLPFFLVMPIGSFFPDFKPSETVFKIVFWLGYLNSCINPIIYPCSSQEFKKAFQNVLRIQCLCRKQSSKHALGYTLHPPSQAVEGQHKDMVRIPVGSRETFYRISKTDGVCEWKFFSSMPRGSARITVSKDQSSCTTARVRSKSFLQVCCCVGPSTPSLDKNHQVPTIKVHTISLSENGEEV
Nature of the series: Binding affinity against Alpha-1A adrenergic receptor (recombinant human receptor) using [3H]prazosin.

Series [4] can be described thus: Selectivity against alpha-1a receptor over alpha-2a,b,c adrenoceptors. Summed up: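 Binding affinities (Ki, nM) measured at recombinant human α1a and α2a, α2b and α2c adrenoceptors; fold selectivity expressed as the ratio of α2 subtype Ki to α1a Ki.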
The nature of series [5]: Selectivity for alpha-1a receptor against rat L-type calcium channel by [3H]nitrendipine binding.
Series [6] deals with Canis familiaris. In words: Area under curve at an iv dose of 1 mg/kg in dog. Also noted: dose 1 mg/kg, route intravenous. It is filed as ADME, organism-based, Canis lupus familiaris. As to conditions: in vivo. In short, it runs like this: (§1)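 Each compound dosed once intravenously at 1 mg/kg and orally at 3 mg/kg. Exposure read as plasma area under the concentration-time curve, reported in µmol min/L.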

The test system of series [7] is Canis familiaris. Nature of the series: Area under curve at a peroral dose of 3 mg/kg in dog. As to conditions: in vivo, po. It is filed as ADME, organism-based, Canis lupus familiaris. Also on record: dose 3 mg/kg, route oral. Summed up:
as §1

Series [8] can be described thus: Bioavailability in rat. It is filed as ADME, organism-based. As to conditions: in vivo.
The nature of series [9]: Plasma half life in rat. Format: ADME, organism-based.
In series [10] the test system is Rattus norvegicus. In words: Area under curve at an iv dose of 1 mg/kg in rat. Format: ADME, organism-based. Also on record: dose 1 mg/kg, route intravenous. As to conditions: in vivo. Summed up: as §1
A short description of series [11]: Plasma half life in dog. Format: ADME, organism-based, Canis lupus familiaris.
The species named for series [12] is Rattus norvegicus. Nature of the series: Antagonistic activity inhibiting phenylephrine induced contractions in isolated rat prostate. It is filed as functional, Prostate gland.
The test system of series [13] is Rattus norvegicus. Nature of the series: Area under curve at a peroral dose of 3 mg/kg in rat. It is filed as ADME, organism-based. The note with it: in vivo, po. Also noted: dose 3 mg/kg, route oral. Summed up:
as §1

Series [14] can be described thus: Bioavailability in dog(iv: 1 mg/kg). It is filed as ADME, organism-based, Canis lupus familiaris. As to conditions: in vivo.
A short description of series [15]: Bioavailability in dog. Format: ADME, organism-based, Canis lupus familiaris. As to conditions: in vivo.

Broadly, the pKi is −log10 of the Ki, conventionally taken in molar units. For `COC(=O)C1=C(C)N=C(C)N(CCCCCN2CCC(C#N)(c3ccccc3)CC2)C1c1ccc(F)c(F)c1` (configuration not stated), the pKi is 6.31 in [1], 5.96 in series [2] and 9.00 in series [3]. Moreover, the Fold selective in series [4] was above 300.
Turning to `CNC(=O)C1=C(C)N=C(C)N(CCCCCN2CCC(C(=O)OC)(c3ccccc3)CC2)C1c1ccc(F)cc1F` (configuration not stated), the pKi in series [1] was 6.06; in [2], 5.72; in series [3] it was 7.85. This compound also registered a Fold selective in series [4] below 80.
On to `COC(=O)C1=C(C)N=C(C)N(CCC[C@H](C)CN2CCN(c3ccccc3C(N)=O)CC2)C1c1ccc(F)c(F)c1` (some centres not stated), for which the pKi is 6.09 in series [1], 5.77 in series [2] and 8.46 in series [3]. The compound further showed a Fold selective in series [4] below 100.
On to `COCC1=C(C(=O)OC)C(c2ccc(F)c(F)c2)N(CCCCCN2CCC(C#N)(c3ccccc3)CC2)C(C)=N1` (configuration not stated), for which the pKi in series [1] is 6.40; in series [2], 6.17; in series [3], 9.40. In series [4], this compound showed a Fold selective above 4000.
In the same order, the values of `COC(=O)C1=C(C)N=C(C)N(CCCCCN2CCC(c3ccccc3OC)CC2)C1c1ccc(F)c(F)c1` (configuration not stated) are 6.85, 6.92, 9.52 and above 100.
For the compound `COC(=O)C1=C(C)N=C(C)N(CCCCCN2CCC(c3ccccc3C(F)(F)F)CC2)C1c1ccc(F)c(F)c1` (configuration not stated), the negative-log Ki (pKi) was 6.30 in [1], 5.96 in series [2] and 8.96 in series [3]. Further, the Selectivity in series [5] was below 100.
Usually bioavailability stands for dose-corrected exposure relative to a reference, in per cent. A high value points to much systemic uptake. Usually half-life stands for how long it takes for the measured level to halve. A lower half-life goes with rapid decline. The term Kb denotes the equilibrium dissociation constant of an antagonist, usually derived from a functional assay. Low readings indicate higher antagonist affinity, high ones lower antagonist affinity. In the case of `COC(=O)C1=C(C)N=C(C)N(CCCCCN2CCC(c3ccc(C)cc3)(c3ccccc3C)CC2)C1c1ccc(F)c(F)c1` (configuration not stated), the AUC amounted to 11 uM min l-1 in the series on Canis familiaris [6], 8 uM min l-1 in the series with Canis familiaris [7], 35 uM min l-1 in the series with Rattus norvegicus [10] and 21 uM min l-1 in the series with Rattus norvegicus [13]. Also, the figures for the pKi in [1], in series [2] and in [3] were 6.60, 6.36 and 10.00, respectively. Besides, the figures for the bioavailability in series [8] and in [14] were 17% and 8%, respectively. In addition, the half-life in series [9] was 4.7 h; in series [11], 0.5 h. In the series filed under Rattus norvegicus [12], this compound yielded an antagonist dissociation constant (Kb) of 27 nM.
In the case of `COC(=O)C1=C(C)N=C(C)N(CCCCCN2CCN(c3ccccc3C(N)=O)CC2)C1c1ccc(F)c(F)c1` (configuration not stated), the values for the bioavailability in [15] and in [8] were below 10% and 21%, respectively. For the same compound, the figures for the negative-log Ki (pKi) in [1], in [2] and in series [3] were 6.62, 6.24 and 9.22, respectively. For the same compound, the half-life in series [9] was 2.1 h; in series [11], 4 h. Also, the results for the AUC with Rattus norvegicus [10] and with Rattus norvegicus [13] were 5 uM min l-1 and 4 uM min l-1, respectively. In the series filed under Rattus norvegicus [12], the antagonist equilibrium constant (Kb) came to 7 nM.
As for `COC(=O)C1=C(C)N=C(C)N(Cc2cccc(CN3CCC(C(=O)OC)(c4ccccc4)CC3)c2)C1c1ccc(F)c(F)c1` (configuration not stated), the negative logarithm of the Ki (pKi) is 6.49 in series [1], 6.24 in series [2] and 8.17 in series [3]. For the same compound, the Fold selective in series [4] was above 130.
On to `COC(=O)C1=C(C)N=C(C)N(CCCCCN2CCC(C(=O)OC)(c3ccccc3)CC2)C1c1ccc(F)cc1F` (configuration not stated), for which the values for the pKi in [1], in [2] and in series [3] were 6.80, 6.15 and 9.30, respectively. The Fold selective in [4] was above 1000.
In the same order, the values of `COC(=O)C1=C(C)N=C(C)N(CCCCCN2CCC(c3ccccc3)CC2)C1c1ccc(F)c(F)c1` (configuration not stated) are 7.03, 6.66, 9.40 and above 300.
For `COC(=O)C1=C(C)N=C(C)N(CCCCCN2CCN(c3ccccc3OC)CC2)C1c1ccc(F)c(F)c1` (configuration not stated), the negative logarithm of the Ki (pKi) was 7.17 in series [1], 7.19 in series [2] and 9.40 in series [3]. Besides, the Fold selective in [4] is below 100.
For `COC(=O)C1=C(C)N=C(C)N(CCCCCN2CCN(c3ccccc3C(=O)OC)CC2)C1c1ccc(F)c(F)c1` (configuration not stated), the negative logarithm of the Ki (pKi) in series [1] was 7.47; in series [2], 7.10; in [3], 9.30. Besides, the Fold selective in series [4] is above 100.
With `COC(=O)C1=C(C)N=C(C)N(CCCCN2CCC(C(=O)OC)(c3ccccc3)CC2)C1c1ccc(F)c(F)c1` (configuration not stated), the pKi in series [1] was 6.36; in [2] it was 6.21; in series [3], 8.44. This compound also had a Fold selective in series [4] below 80.
Take `COC(=O)C1=C(C)N=C(C)N(CCCCCN2CCC(C(=O)OC)(c3ccccc3)CC2)C1c1ccc(F)c(F)c1` (configuration not stated): the negative-log Ki (pKi) in series [1] is 6.15 and 6.72; in series [2], 6.26 and 6.74.
As for `COC(=O)C1=C(C)N=C(C)N(CCC[C@H](C)CN2CCC(C#N)(c3ccccc3)CC2)C1c1ccc(F)c(F)c1` (some centres not stated), the figures for the pKi in series [1], in series [2] and in series [3] were 6.32, 5.96 and 8.92, respectively. In [4], the Fold selective was above 120.
Regarding `COC(=O)C1=C(C)N=C(C)N(CCC[C@H](C)CN2CCC(C(=O)OC)(c3ccccc3)CC2)C1c1ccc(F)c(F)c1` (single isomer, unassigned; (+)), the negative-log Ki (pKi) in [1] is 6.37; in series [2], 6.04; in series [3] it was 8.80. The same compound gave a Fold selective in series [4] below 50.
Take `COC(=O)C1=C(C)N=C(C)N(CCC[C@@H](C)CN2CCN(c3ccccc3C(N)=O)CC2)C1c1ccc(F)c(F)c1` (single isomer, unassigned; (+)): the negative-log Ki (pKi) is 5.82 in [1], 5.77 in series [2] and 7.70 in [3]. The compound further registered a Fold selective in series [4] below 10.
As to `COCC1=NC(C)=C(C(=O)OC)C(c2ccc(F)c(F)c2)N1CCCCCN1CCC(C#N)(c2ccccc2)CC1` (configuration not stated), the pKi in [1] is 6.51; in series [2], 6.32; in [3], 9.40. This compound displayed a Fold selective in [4] above 700.
`COC(=O)C1=C(C)N=C(C)N(CCC[C@@H](C)CN2CCC(C#N)(c3ccccc3)CC2)C1c1ccc(F)c(F)c1` (some centres not stated): the results for the pKi in series [1], in series [2] and in series [3] were 5.77, 5.80 and 7.66, respectively. The same compound returned a Fold selective in series [4] below 10.
On to `COC(=O)C1(c2ccccc2)CCN(CCCCCN2C(C)=NC(C)=C(C(N)=O)C2c2ccc(F)cc2F)CC1` (configuration not stated), for which the negative-log Ki (pKi) was 6.39 in [1], 6.16 in [2] and 8.38 in [3]. Besides, the Fold selective in [4] is below 10.
On to `COC(=O)C1=C(C)NC(=O)N(CCCCCN2CCC(C(=O)OC)(c3ccccc3)CC2)C1c1ccc(F)c(F)c1` (configuration not stated), for which, in series [4], the Fold selective was above 1000.
